Measured values as given in ChEMBL document CHEMBL5653630, “Activation of the p53-MDM4 regulatory axis defines the anti-tumour response to PRMT5 inhibition through its role in regulating cellular splicing” (Sci Rep, 2018).
Calls of active or inactive are those of the source. The calls are words filed in the database; no cut-off is given here.

How the values were obtained:
MCF7 = test: Induction of cell cycle arrest in human MCF7 cells assessed as increase in sub-2N cell population measured upto 5000 nM measured for 7 to 10 days by propidium iodide staining based flow cytometric analysis; type: functional; conditions: time 7-10 day
MCL = test: Induction of cell cycle arrest in human MCL cells assessed as increase in 2n cell population measured upto 5000 nM measured for 3 days by propidium iodide staining based flow cytometric analysis; type: functional; conditions: time 3.0 day
KMS-11 = test: Antiproliferative activity against human KMS-11 cells assessed as cell growth inhibition incubated for 6 days by celltiter-glo assay; type: functional; conditions: KMS-11, 144 h, time 6 day
How it was run: (§1)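 Cells seeded in 384-well plates at an optimized density and held 24 h. CellTiter-Glo luminescence read at Day 0 and Day 6. Four-parameter fit. gIC50 = midpoint of the growth window between DMSO and T0. Curves required ≥1.5 population doublings.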

MDA-MB-468 = test: Induction of cell cycle arrest in human MDA-MB-468 cells assessed as increase in sub-2n cell population measured upto 5000 nM measured for 7 to 10 days by propidium iodide staining based flow cytometric analysis; type: functional; conditions: time 7-10 day
Z-138 = test: In vivo inhibition of PRMT5 in human Z138 cells xenografted in mouse assessed as increase in CDKN1 expression at 100 mg/kg, po BID measured for 7 days; type: functional, organism-based; conditions: time 7.0 day
[1] = Toxicity in mouse assessed as body weight loss at 25 mg/kg, po pretreated for 21 days followed by treatment holiday for 10 days and further compound treatment for 2 weeks starting from day 32 followed by 1 week treatment holiday; type: organism-based; conditions: in vivo, 504 h, time 21 day
Maver1 = test: Induction of apoptosis in human MAVER-1 cells assessed as early apoptotic cells incubated for 6 days by annexin-V/FITC propidium iodide staining based flow cytometry analysis; type: functional, cell-based; conditions: dose <= 5000.0 nM, time 6.0 day
SCC-25 = test: Antiproliferative activity against human SCC-25 cells assessed as cell growth inhibition incubated for 10 days; type: functional; conditions: SCC-25, 240 h, time 10 day
NCI-H596 = test: Antiproliferative activity against human NCI-H596 cells assessed as cell growth inhibition incubated for 10 days; type: functional; conditions: NCI-H596, 240 h, time 10 day
Capan-2 = test: Antiproliferative activity against human Capan-2 cells assessed as cell growth inhibition incubated for 10 days; type: functional; conditions: Capan-2, 240 h, time 10 day
How it was run: (§2)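 Outsourced panel run in 384-well plates. Cells were grown in RPMI-1640/10% FBS or a special medium at 37°C, 5% CO2. Compound was added 24 h after seeding as a 10-point, 3.16-fold series in 0.1% DMSO. Medium was refreshed and cells re-dosed at 168 h, with a time-zero plate kept. At 240 h cells were fixed, nuclei stained and imaged. gIC50 is growth midway between untreated and time zero, from a 4-parameter fit.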

[2] = target: Protein arginine N-methyltransferase 5 (Homo sapiens) (UniProt O14744); test: Inhibition of PRMT5 in human Z138 cells assessed as MDM4 splicing at 8 to 1000 nM incubated for 3 days by RT-PCR analysis; type: cell-based; conditions: dose 8-1000 nM, time 3.0 day
Chain of Protein arginine N-methyltransferase 5 (Homo sapiens) (O14744 whole entry): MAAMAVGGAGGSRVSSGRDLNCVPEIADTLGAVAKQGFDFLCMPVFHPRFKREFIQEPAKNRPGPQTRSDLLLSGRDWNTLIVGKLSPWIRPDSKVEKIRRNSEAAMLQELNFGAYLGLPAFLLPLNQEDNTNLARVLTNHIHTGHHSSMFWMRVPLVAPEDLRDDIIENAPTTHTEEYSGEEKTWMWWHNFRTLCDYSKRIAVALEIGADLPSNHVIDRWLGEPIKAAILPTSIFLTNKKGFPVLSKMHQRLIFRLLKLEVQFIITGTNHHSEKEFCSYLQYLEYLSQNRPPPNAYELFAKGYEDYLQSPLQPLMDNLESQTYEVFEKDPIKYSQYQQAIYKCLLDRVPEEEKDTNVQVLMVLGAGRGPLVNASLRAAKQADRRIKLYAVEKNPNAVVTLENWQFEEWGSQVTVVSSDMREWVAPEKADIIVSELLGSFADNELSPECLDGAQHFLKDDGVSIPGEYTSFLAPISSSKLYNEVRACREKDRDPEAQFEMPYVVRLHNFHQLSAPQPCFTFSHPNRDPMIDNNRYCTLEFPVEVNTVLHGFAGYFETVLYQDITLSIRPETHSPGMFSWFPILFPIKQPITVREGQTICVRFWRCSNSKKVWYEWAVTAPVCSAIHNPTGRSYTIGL

SW982 = test: Antiproliferative activity against human SW982 cells assessed as cell growth inhibition incubated for 10 days; type: functional; conditions: SW982, 240 h, time 10 day
NCI-H747 = test: Antiproliferative activity against human NCI-H747 cells assessed as cell growth inhibition incubated for 10 days; type: functional; conditions: NCI-H747, 240 h, time 10 day
HCT-15 = test: Antiproliferative activity against human HCT-15 cells assessed as cell growth inhibition incubated for 10 days; type: functional; conditions: HCT-15, 240 h, time 10 day; how it was run: as §2
[3] = target: Protein arginine N-methyltransferase 5 (Homo sapiens) (UniProt O14744); test: Inhibition of PRMT5 in human Z138 cells assessed as effect on snRNP B1 level by measuring fold change by LC-MS/MS analysis relative to control; type: cell-based
[4] = Antiproliferative activity against human C4-1 cells assessed as cell growth inhibition incubated for 10 days; type: functional; conditions: C4-1, 240 h, time 10 day
How it was run: (§3)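 Cells kept in RPMI-1640 with 10% FBS, 2 mM L-alanyl-L-glutamine and 1 mM Na pyruvate (or a special medium) at 37°C, 5% CO2. Compound added 24 h after seeding, 10 concentrations in 3.16-fold dilution, 0.1% DMSO final. Medium replaced and cells re-dosed at 168 h; 240 h incubation. Nuclei fixed, dye-stained and imaged. gIC50 = growth midway between untreated and time-zero cell counts, from a 4-parameter fit.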

SiHa = test: Antiproliferative activity against human SiHa cells assessed as cell growth inhibition incubated for 10 days; type: functional; conditions: 240 h, time 10 day
ASPC1 = test: Antiproliferative activity against human ASPC1 cells assessed as cell growth inhibition incubated for 10 days; type: functional; conditions: ASPC1, 240 h, time 10 day; how it was run: as §3
U-251 = test: Antiproliferative activity against human U-251MG cells assessed as cell growth inhibition incubated for 6 days by celltiter-glo assay; type: functional; conditions: U-251, 144 h, time 6 day; how it was run: as §1
[5] = Antiproliferative activity against human RKOE6 cells assessed as cell growth inhibition incubated for 10 days; type: functional; conditions: RKOE6, 240 h, time 10 day
BHT-101 = test: Antiproliferative activity against human BHT-101 cells assessed as cell growth inhibition incubated for 10 days; type: functional; conditions: BHT-101, 240 h, time 10 day; how it was run: as §3
[6] = target: Protein arginine N-methyltransferase 5 (Homo sapiens) (UniProt O14744); test: Inhibition of PRMT5 in p53 knockout human Z138 cells effect on p53 expression at 500 nM incubated for 3 to 11 days by Western blot analysis; type: cell-based; conditions: time 3-11 day
G-401 = test: Antiproliferative activity against human G-401 cells assessed as cell growth inhibition incubated for 10 days; type: functional; conditions: G-401, 240 h, time 10 day; how it was run: as §2
SK-N-FI = test: Antiproliferative activity against human SK-N-FI cells assessed as cell growth inhibition incubated for 10 days; type: functional; conditions: 240 h, time 10 day
NCI-H661 = test: Antiproliferative activity against human NCI-H661 cells assessed as cell growth inhibition incubated for 10 days; type: functional; conditions: NCI-H661, 240 h, time 10 day
Detroit 562 = test: Antiproliferative activity against human Detroit 562 cells assessed as cell growth inhibition incubated for 10 days; type: functional; conditions: Detroit 562, 240 h, time 10 day; how it was run: as §2
SAOS-2 = test: Antiproliferative activity against human SAOS-2 cells assessed as cell growth inhibition incubated for 10 days; type: functional; conditions: SAOS-2, 240 h, time 10 day
SW1353 = test: Antiproliferative activity against human SW1353 cells assessed as cell growth inhibition incubated for 10 days; type: functional; conditions: SW1353, 240 h, time 10 day
HMCB cell line = test: Antiproliferative activity against human HMCB cell line assessed as cell growth inhibition incubated for 10 days; type: functional; conditions: 240 h, time 10 day; how it was run: as §2
HPAF-II = test: Antiproliferative activity against human HPAF-II cells assessed as cell growth inhibition incubated for 10 days; type: functional; conditions: 240 h, time 10 day; how it was run: as §2
WiDr = test: Antiproliferative activity against human WiDr cells assessed as cell growth inhibition incubated for 10 days; type: functional; conditions: 240 h, time 10 day
CFPAC-1 = test: Antiproliferative activity against human CFPAC-1 cells assessed as cell growth inhibition incubated for 10 days; type: functional; conditions: CFPAC-1, 240 h, time 10 day; how it was run: as §3
NCI-H69 = test: Antiproliferative activity against human NCI-H69 cells assessed as cell growth inhibition incubated for 10 days; type: functional; conditions: NCI-H69, 240 h, time 10 day

CC(=O)N1CCC(Nc2cc(C(=O)NC[C@H](O)CN3CCc4ccccc4C3)ncn2)CC1 [PEMRAMETOSTAT]
Activity (MCF7): Active | Activity (MCL): Active | GI50 (KMS-11): 66 nM | Activity (MDA-MB-468): Active | inhibition (Z-138): Active | Activity [1]: Non-Toxic | Activity (Maver1): Dose-Dependent Effect

O=C(NC[C@H](O)CN1CCc2ccccc2C1)c1ccnc(NC2CCC2)c1
GI50 (SCC-25): 273 nM | GI50 (NCI-H596): 188 nM | GI50 (Capan-2): 69.7 nM | inhibition [2]: Active | GI50 (SW982): 56.7 nM | GI50 (NCI-H747): 2580 nM | GI50 (HCT-15): 68.4 nM | fold change (FC) [3]: -16.8 | GI50 [4]: 139 nM | GI50 (SiHa): 2510 nM | GI50 (ASPC1): 302 nM | GI50 (U-251): 3490 nM | GI50 [5]: 210 nM | GI50 (BHT-101): 214 nM | inhibition [6]: inactive | GI50 (G-401): 38.4 nM | GI50 (SK-N-FI): 308 nM | GI50 (NCI-H661): 152 nM | GI50 (Detroit 562): 104 nM | GI50 (SAOS-2): 48.2 nM | GI50 (SW1353): 129 nM | GI50 (HMCB cell line): 666 nM | GI50 (HPAF-II): 154 nM | GI50 (WiDr): 505 nM | GI50 (CFPAC-1): 52.3 nM | GI50 (NCI-H69): 144 nM
